In series [1] the test system is MCF-7. Kind of series: Antiproliferative activity, SRB assay. It counts as cell-based, human. Conditions: for calculated selectivity index SI: IC50 MCF-10A / IC50 MCF-7.
The test system of series [2] is MV4-11. Kind of series: Antiproliferative activity, MTT assay. It is filed as cell-based, human. The note with it: for calculated selectivity index SI: IC50 MCF-10A / IC50 MV4-11; for IC50: MV4-11, 72 h.
The subject of series [3] is PC-3. Kind of series: Antiproliferative activity, SRB assay. It is filed as cell-based, human. The note with it: for calculated selectivity index SI: IC50 MCF-10A / IC50 PC3.
For series [4], the system named is A-549. Briefly: Antiproliferative activity, SRB assay. It is filed as cell-based, human. Conditions: for calculated selectivity index SI: IC50 MCF-10A / IC50 A-549.
Series [5] has as its system MDA-MB-468. Briefly: Antiproliferative activity, SRB assay. It is filed as cell-based, human. The note with it: for calculated selectivity index SI: IC50 MCF-10A / IC50 MDA-MB-468; for IC50: MDA-MB-468, 72 h.
Series [6] has as its system MCF-10A. Kind of series: cells. It counts as cell-based, human.
The conditions of series [7]: background statement, no reference given, cited from earlier work.
Series [8] relates to MV4-11 cells. Kind of series: Apoptosis determination by Annexin V staining. It is filed as cell-based, human. The note with it: MV4-11, 1.5 × IC50.
Series [9] has as its system MDA-MB-468 cells. Briefly: Cell cycle analysis. The note with it: MDA-MB-468, 72 h, 1.5 × IC50. It counts as cell-based, human.
Series [10] deals with MV4-11 cells. Kind of series: Cell cycle analysis. It counts as cell-based, human. Conditions: MV4-11, 72 h, 1.5 × IC50.
Series [11] deals with caspase-3/7 in MV4-11 cells. Kind of series: Caspase-3/7 activity determination. It counts as cell-based, human. Conditions: MV4-11, 24 h or 72 h, 1.5 × IC50.
Series [12] concerns caspase-3/7 in MDA-MB-468 cells. Briefly: Caspase-3/7 activity determination. It counts as cell-based, human. Conditions: MDA-MB-468, 24 h or 72 h, 1.5 × IC50.
For series [13], the system named is selected cancer cell lines (MV4-11, A549, PC-3, MDA-MB-468, MCF-7). Briefly: Antiproliferative activity, all studied cancer cell lines together. It counts as cell-based, human. Conditions: read-out: IC50 values, range over all studied cancer cell lines; 72 h. An outline of the steps: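 Cells were seeded 24 h before treatment at 0.5×10^4 (A549), 0.75×10^4 (MDA-MB-468, MCF-7) or 1×10^4 (PC-3, MV4-11) cells/well. They were exposed 72 h to test compound at 1–625 μM in medium; loaded nanocarrier was dosed by encapsulated conjugate. Read-out was MTT (MV4-11) or SRB (others). Triplicates, 3–5 independent runs; IC50 per run, mean ± SD.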

Where [14] appears, read: SRB, n.a. = not active in the range concentration (5–625 μM).

SMILES strings stand for the structures. In brackets after ≈: the same amount, converted by molar mass.

`CCCCCCCCCCCCCCCCCC(=O)OC[C@H](COP(=O)([O-])OCC[N+](C)(C)C)OC(=O)Cc1c(C)n(C(=O)c2ccc(Cl)cc2)c2ccc(OC)cc12` [SA-IND-PC, 1-stearoyl-2-indomethacinoyl-sn-glycero-3-phosphocholine]: the “calculated selectivity index SI” value in series [1] is recorded as 1.87; in series [2], 1.64; in series [3], 2.34; in series [4], 2.22; in [5], 1.87. The IC50 in series [1] (MCF-7, 72 h, SRB) is 288 ± 22.2 µM; in [2] (MTT) it was 329 ± 34.6 µM; in [3] (PC3, 72 h, SRB), 230 ± 15.8 µM; in [4] (A-549, 72 h, SRB) it was 243 ± 15.7 µM; in series [5] (setting [14]), 289 ± 12.2 µM.
Take `COc1ccc2c(c1)c(CC(=O)O)c(C)n2C(=O)c1ccc(Cl)cc1` [IND, indomethacin, reference compound]: the IC50 in [6] (Homo sapiens, MCF-10A, 72 h) was 191 ± 11.4 µM; in [1] (Homo sapiens, MCF7, 72 h), 187 ± 19.4 µM; in series [2] (Homo sapiens), 204 ± 41.5 µM; in [3] (Homo sapiens, PC-3, 72 h), 160 ± 61.5 µM; in series [4] (Homo sapiens, A549, 72 h), 121 ± 31.6 µM; in series [5] (Homo sapiens) it was 270 ± 56.3 µM. Further, the “Biopharmaceutical Classification System (BCS) class” value in [7] is “Class II”. Besides, the water solubility in [7] (pH7) was 105.2 µg/mL (≈ 294 µM).
Consider `COc1ccc2c(c1)c(CC(=O)OC[C@@H](O)COP(=O)([O-])OCC[N+](C)(C)C)c(C)n2C(=O)c1ccc(Cl)cc1` [IND-LPC, 1-indomethacinoyl-2-hydroxy-sn-glycero-3-phosphocholine], for which, in [6] (at 3.1 μM and 2.7 μM), the “toxicity towards MCF-10A at the active doses” value is reported as “not toxic”. In addition, in series [8], the “effect on number of apoptotic (AnV+/PI+) cells” value is “slightly increased”. Moreover, the “effect on cell cycle / cell death” value is listed as “strongly induces breast cancer cell death” in [9] and “strongly induced cell death” in series [10]. Moreover, the “calculated selectivity index SI” value in series [1] is 0.87; in [2], 2.23; in series [3], 0.48; in series [4] it was 0.25; in series [5], 2.56. In addition, the IC50 in series [1] (MCF-7, 72 h, SRB) was determined as 7.9 ± 0.7 µM; in series [2] (MTT), 3.1 ± 0.5 µM; in series [3] (PC3, 72 h, SRB), 14.4 ± 2.9 µM; in series [4] (A-549, 72 h, SRB) it was 27.2 ± 4.9 µM; in series [5] (setting [14]) it was 2.7 ± 0.5 µM. For the same compound, the caspase-3/7 activation entry in [11] and in series [12] was “higher level after 24 h than 72 h” in each case. The “fold lower IC50 than free IND” value is on record as 66 fold in series [2] (MV4-11) and 100 fold in [5] (MDA-MB-468). For the same compound, the “times more active against MDA-MB-468 than MCF-7” value in series [5] (MDA-MB-468 vs MCF-7) stood at 3 times.
`CCCCCCCCCCCCCCCC(=O)OC[C@H](COP(=O)([O-])OCC[N+](C)(C)C)OC(=O)Cc1c(C)n(C(=O)c2ccc(Cl)cc2)c2ccc(OC)cc12` [PA-IND-PC, 1-palmitoyl-2-indomethacinoyl-sn-glycero-3-phosphocholine]: the “calculated selectivity index SI” value in [1] is on record as 1.12; in [2], 1.16; in series [3], 1.33; in series [4], 1.33; in [5], 1.10. The IC50 in series [1] (MCF-7, 72 h, SRB) is 276 ± 134 µM; in [2] (MTT) it was 268 ± 34.3 µM; in [3] (PC3, 72 h, SRB) it was 233 ± 0.6 µM; in series [4] (A-549, 72 h, SRB), 233 ± 108 µM; in series [5] (setting [14]), 281 ± 35.9 µM.
As to `CCCCCCCC/C=C\CCCCCCCC(=O)OC[C@H](COP(=O)([O-])OCC[N+](C)(C)C)OC(=O)Cc1c(C)n(C(=O)c2ccc(Cl)cc2)c2ccc(OC)cc12` [OA-IND-PC, 1-oleoyl-2-indomethacinoyl-sn-glycero-3-phosphocholine], in series [8], the “effect on number of apoptotic (AnV+/PI+) cells” value is “slightly increased”. Besides, the “effect on cell cycle / cell death” value in series [9] is reported as “stopped the cell cycle in the G0/G1 phase, but did not induce cell death”; in series [10], “strongly induced cell death”. Further, the IC50 is 33.5 to 67.5 µM in series [13]; 59.8 ± 2.1 µM in series [1] (MCF-7, 72 h, SRB); 56.3 ± 0.8 µM in [2] (MTT); 58 ± 11.9 µM in series [3] (PC3, 72 h, SRB); 53.8 ± 1.2 µM in [4] (A-549, 72 h, SRB); 56.4 ± 0.6 µM in [5] (setting [14]). For the same compound, the “calculated selectivity index SI” value is on record as 1.70 in series [1]; 1.80 in [2]; 1.75 in [3]; 1.89 in series [4]; 1.80 in series [5]. For the same compound, the caspase-3/7 activation result in [11] is “strongly increased caspase activity in MV4-11 cells after 72 h”.
In the case of `CCCCCCCCCCCCCCCC(=O)O[C@H](COC(=O)Cc1c(C)n(C(=O)c2ccc(Cl)cc2)c2ccc(OC)cc12)COP(=O)([O-])OCC[N+](C)(C)C` [IND-PA-PC, 1-indomethacinoyl-2-palmitoyl-sn-glycero-3-phosphocholine], the IC50 in series [1] (MCF-7, 72 h, SRB) is 424 ± 14.4 µM; in series [2] (MTT), 430 ± 104 µM; in series [3] (PC3, 72 h, SRB) it was 563 ± 75.1 µM; in series [4] (A-549, 72 h, SRB) it was 423 ± 84.1 µM.
With `CCCCCCCCCCCCCCCCCC(=O)O[C@H](COC(=O)Cc1c(C)n(C(=O)c2ccc(Cl)cc2)c2ccc(OC)cc12)COP(=O)([O-])OCC[N+](C)(C)C` [IND-SA-PC, 1-indomethacinoyl-2-stearoyl-sn-glycero-3-phosphocholine], the “calculated selectivity index SI” value was 1.33 in series [1]; 1.90 in series [2]; 1.46 in series [3]; 1.51 in [4]; 1.42 in series [5]. Also, the IC50 was 230 ± 10.3 µM in series [1] (MCF-7, 72 h, SRB); 160 ± 59.7 µM in [2] (MTT); 209 ± 18.3 µM in series [3] (PC3, 72 h, SRB); 201 ± 23.5 µM in [4] (A-549, 72 h, SRB); 214 ± 46.1 µM in [5] (setting [14]).

The IC50 is the concentration that inhibits the measured activity by half.

These data come from publication PMC11608545 (International Journal of Nanomedicine, 2024).
